According to ChEMBL document CHEMBL1158358, “Synthesis, antimicrobial and cytotoxic activities of some 5-arylidene-4-thioxo-thiazolidine-2-ones” (Eur J Med Chem, 2009):
In brackets after ≈: the same amount, converted by molar mass.

How the values were obtained:
Assay type in all cases: functional
Enterococcus faecalis [1] = assay: Antimicrobial activity against multidrug-resistant Enterococcus faecalis H.C. 24962 isolate after 20 hrs by twofold serial dilution technique; conditions: H.C. 24962, 20 h
How it was run: (§1)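 Twofold serial dilution MIC in agar plates against Gram-positive strains and multidrug-resistant clinical isolates. Inoculum applied was 10⁵ CFU/plate. Plates with culture medium plus DMSO served as negative control. MIC was read after incubation at 35 °C for 20 h.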

Enterococcus faecalis [2] = assay: Antimicrobial activity against Enterococcus faecalis UFPEDA 138 after 20 hrs by twofold serial dilution technique; conditions: UFPEDA 138, 20 h
How it was run: (§2)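 MIC was determined by twofold serial dilution. Bacteria were tested in plates at 10⁵ CFU/plate and read after 20 h. C. albicans was tested in tubes at 10³ CFU/tube and read after 48 h. All incubations were at 35 °C. Medium plus DMSO served as the negative control.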

Staphylococcus aureus [3] = assay: Antimicrobial activity against multidrug-resistant Staphylococcus aureus H.C. 20489 isolate after 20 hrs by twofold serial dilution technique; conditions: H.C. 20489, 20 h; how it was run: as §1
Candida albicans [4] = assay: Antimicrobial activity against Candida albicans UFPEDA 1007 after 48 hrs by twofold serial dilution technique; conditions: UFPEDA 1007, 48 h; how it was run: as §2
Staphylococcus aureus [5] = assay: Antimicrobial activity against multidrug-resistant Staphylococcus aureus H.C. 20981 isolate after 20 hrs by twofold serial dilution technique; conditions: H.C. 20981, 20 h; how it was run: as §1
Staphylococcus [6] = assay: Antimicrobial activity against coagulase-negative Staphylococcus H.A.M. 338 isolate after 20 hrs by twofold serial dilution technique; conditions: H.A.M. 338, 20 h; how it was run: as §2
Enterococcus faecalis [7] = assay: Antimicrobial activity against multidrug-resistant Enterococcus faecalis H.C. 21944 isolate after 20 hrs by twofold serial dilution technique; conditions: H.C. 21944, 20 h; how it was run: as §1
[8] = system: Mycolicibacterium smegmatis; assay: Antimicrobial activity against Mycobacterium smegmatis UFPEDA 71 at 300 ug/disk after 24 hrs by disk diffusion method; conditions: UFPEDA 71, 24 h, read-out: IZ
How it was run: (§3)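 Preliminary screen by disk diffusion. Paper disks (6 mm) holding 300 µg of compound were placed on agar plates inoculated with a standardized microbial suspension. DMSO-only disks served as negative controls. A mean inhibition zone below 7 mm was scored as no sensitivity. Values are means, n = 3.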

Staphylococcus aureus [9] = assay: Antimicrobial activity against multidrug-resistant Staphylococcus aureus H.C. 20905 isolate after 20 hrs by twofold serial dilution technique; conditions: H.C. 20905, 20 h; how it was run: as §1
Bacillus subtilis [10] = assay: Antimicrobial activity against Bacillus subtilis UFPEDA 16 at 300 ug/disk after 24 hrs by disk diffusion method; conditions: UFPEDA 16, 24 h, read-out: IZ; how it was run: as §3
Staphylococcus aureus [11] = assay: Antimicrobial activity against Staphylococcus aureus UFPEDA 01 after 20 hrs by twofold serial dilution technique; conditions: UFPEDA 01, 20 h; how it was run: as §1
Staphylococcus aureus [12] = assay: Antimicrobial activity against multidrug-resistant Staphylococcus aureus H.C. 21036 isolate after 20 hrs by twofold serial dilution technique; conditions: H.C. 21036, 20 h; how it was run: as §1
HEp-2 [13] = assay: Cytotoxicity against human Hep2 cells at 1.25 ug/mL after 72 hrs by MTT assay; conditions: HEp-2, 72 h, read-out: GI
How it was run: (§4)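 MTT antiproliferative assay. Cells were diluted to 10⁵ cells/mL in 96-well plates and preincubated for 24 h at 37 °C in humid 5% CO₂. Compounds or vincristine (reference) were then added. Formazan was dissolved and OD read at 540 nm, compared with medium-only control cells. Run in triplicate.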

NCI-H292 [14] = assay: Cytotoxicity against human NCI-H292 cells at 5 ug/mL after 72 hrs by MTT assay; conditions: NCI-H292, 72 h, read-out: GI; how it was run: as §4
[15] = system: Mycolicibacterium smegmatis; assay: Antimicrobial activity against Mycobacterium smegmatis UFPEDA 71 after 20 hrs by twofold serial dilution technique; conditions: UFPEDA 71, 20 h; how it was run: as §2
Pseudomonas aeruginosa = assay: Antimicrobial activity against Pseudomonas aeruginosa UFPEDA 39 at 300 ug/disk after 24 hrs by disk diffusion method; conditions: UFPEDA 39, 24 h, read-out: IZ; how it was run: as §3
NCI-H292 [16] = assay: Cytotoxicity against human NCI-H292 cells at 10 ug/mL after 72 hrs by MTT assay; conditions: NCI-H292, 72 h, read-out: GI; how it was run: as §4
Serratia marcescens = assay: Antimicrobial activity against Serratia marcescens UFPEDA 398 at 300 ug/disk after 24 hrs by disk diffusion method; conditions: UFPEDA 398, 24 h, read-out: IZ; how it was run: as §3
Micrococcus luteus [17] = assay: Antimicrobial activity against Micrococcus luteus UFPEDA 06 at 300 ug/disk after 24 hrs by disk diffusion method; conditions: UFPEDA 06, 24 h, read-out: IZ; how it was run: as §3
Micrococcus luteus [18] = assay: Antimicrobial activity against Micrococcus luteus UFPEDA 06 after 20 hrs by twofold serial dilution technique; conditions: UFPEDA 06, 20 h; how it was run: as §2
Staphylococcus [19] = assay: Antimicrobial activity against coagulase-negative Staphylococcus H.A.M. 278 isolate after 20 hrs by twofold serial dilution technique; conditions: H.A.M. 278, 20 h; how it was run: as §2
Bacillus subtilis [20] = assay: Antimicrobial activity against Bacillus subtilis UFPEDA 16 after 20 hrs by twofold serial dilution technique; conditions: UFPEDA 16, 20 h; how it was run: as §2
Staphylococcus aureus [21] = assay: Antimicrobial activity against multidrug-resistant Staphylococcus aureus H.C. 20794 isolate after 20 hrs by twofold serial dilution technique; conditions: H.C. 20794, 20 h; how it was run: as §1
Enterococcus faecalis [22] = assay: Antimicrobial activity against multidrug-resistant Enterococcus faecalis H.C. 21752 isolate after 20 hrs by twofold serial dilution technique; conditions: H.C. 21752, 20 h; how it was run: as §1
NCI-H292 [23] = assay: Cytotoxicity against human NCI-H292 cells at 1.25 ug/mL after 72 hrs by MTT assay; conditions: NCI-H292, 72 h, read-out: GI; how it was run: as §4
Staphylococcus aureus [24] = assay: Antimicrobial activity against Staphylococcus aureus UFPEDA 01 at 300 ug/disk after 24 hrs by disk diffusion method; conditions: UFPEDA 01, 24 h, read-out: IZ; how it was run: as §3
Enterococcus faecalis [25] = assay: Antimicrobial activity against multidrug-resistant Enterococcus faecalis H.C. 24708 isolate after 20 hrs by twofold serial dilution technique; conditions: H.C. 24708, 20 h; how it was run: as §1
HEp-2 [26] = assay: Cytotoxicity against human Hep2 cells at 10 ug/mL after 72 hrs by MTT assay; conditions: HEp-2, 72 h, read-out: GI; how it was run: as §4
Candida albicans [27] = assay: Antimicrobial activity against Candida albicans UFPEDA 1007 at 300 ug/disk after 48 hrs by disk diffusion method; conditions: UFPEDA 1007, 48 h, read-out: IZ; how it was run: as §3
Escherichia coli = assay: Antimicrobial activity against Escherichia coli UFPEDA 224 at 300 ug/disk after 24 hrs by disk diffusion method; conditions: UFPEDA 224, 24 h, read-out: IZ; how it was run: as §3
NCI-H292 [28] = assay: Cytotoxicity against human NCI-H292 cells at 2.5 ug/mL after 72 hrs by MTT assay; conditions: NCI-H292, 72 h, read-out: GI; how it was run: as §4
Staphylococcus aureus [29] = assay: Antimicrobial activity against multidrug-resistant Staphylococcus aureus H.C. 21141 isolate after 20 hrs by twofold serial dilution technique; conditions: H.C. 21141, 20 h; how it was run: as §1
HEp-2 [30] = assay: Cytotoxicity against human Hep2 cells at 5 ug/mL after 72 hrs by MTT assay; conditions: HEp-2, 72 h, read-out: GI; how it was run: as §4
Enterococcus faecalis [31] = assay: Antimicrobial activity against Enterococcus faecalis UFPEDA 138 at 300 ug/disk after 24 hrs by disk diffusion method; conditions: UFPEDA 138, 24 h, read-out: IZ; how it was run: as §3
HEp-2 [32] = assay: Cytotoxicity against human Hep2 cells at 2.5 ug/mL after 72 hrs by MTT assay; conditions: HEp-2, 72 h, read-out: GI; how it was run: as §4

O=C1NC(=S)/C(=C/c2ccc(Cl)c(Cl)c2)S1
MIC (Enterococcus faecalis [1]): 16 µg/mL (≈ 55.1 µM) | MIC (Enterococcus faecalis [2]): 8 µg/mL (≈ 27.6 µM) | MIC (Staphylococcus aureus [3]): 2 µg/mL (≈ 6.89 µM) | MIC (Candida albicans [4]): 32 µg/mL (≈ 110 µM) | MIC (Staphylococcus aureus [5]): 2 µg/mL (≈ 6.89 µM) | MIC (Staphylococcus [6]): 2 µg/mL (≈ 6.89 µM) | MIC (Enterococcus faecalis [7]): 4 µg/mL (≈ 13.8 µM) | zone of inhibition at 300 µg/disc [8]: 20 mm | MIC (Staphylococcus aureus [9]): 4 µg/mL (≈ 13.8 µM) | zone of inhibition at 300 µg/disc (Bacillus subtilis [10]): 27 mm | MIC (Staphylococcus aureus [11]): 4 µg/mL (≈ 13.8 µM) | MIC (Staphylococcus aureus [12]): 4 µg/mL (≈ 13.8 µM) | inhibition of growth at 1.25 µg/mL (HEp-2 [13]): -5.45% | inhibition of growth at 5 µg/mL (NCI-H292 [14]): 35.8% | MIC [15]: 32 µg/mL (≈ 110 µM) | zone of inhibition at 300 µg/disc (Pseudomonas aeruginosa): < 7 mm | inhibition of growth at 10 µg/mL (NCI-H292 [16]): 43.3% | zone of inhibition at 300 µg/disc (Serratia marcescens): < 7 mm | zone of inhibition at 300 µg/disc (Micrococcus luteus [17]): 27 mm | MIC (Micrococcus luteus [18]): 4 µg/mL (≈ 13.8 µM) | MIC (Staphylococcus [19]): 4 µg/mL (≈ 13.8 µM) | MIC (Bacillus subtilis [20]): 4 µg/mL (≈ 13.8 µM) | MIC (Staphylococcus aureus [21]): 2 µg/mL (≈ 6.89 µM) | MIC (Enterococcus faecalis [22]): 8 µg/mL (≈ 27.6 µM) | inhibition of growth at 1.25 µg/mL (NCI-H292 [23]): 9.18% | zone of inhibition at 300 µg/disc (Staphylococcus aureus [24]): 25 mm | MIC (Enterococcus faecalis [25]): 16 µg/mL (≈ 55.1 µM) | inhibition of growth at 10 µg/mL (HEp-2 [26]): 16.4% | zone of inhibition at 300 µg/disc (Candida albicans [27]): 14 mm | zone of inhibition at 300 µg/disc (Escherichia coli): < 7 mm | inhibition of growth at 2.5 µg/mL (NCI-H292 [28]): 19.4% | MIC (Staphylococcus aureus [29]): 2 µg/mL (≈ 6.89 µM) | inhibition of growth at 5 µg/mL (HEp-2 [30]): 11% | zone of inhibition at 300 µg/disc (Enterococcus faecalis [31]): 20 mm | inhibition of growth at 2.5 µg/mL (HEp-2 [32]): 5.03%
